Assay results gathered from unrelated publications.
Each line is one published result; the experiments were not run side by side.
Target: MAP kinase-interacting serine/threonine-protein kinase 2 (MKNK2, Homo sapiens, UniProt Q9HBH9)

| SMILES | observed | mode | technique | tested at | quantity | result |
| --- | --- | --- | --- | --- | --- | --- |
| COc1ccc2oc(-c3ccc4nc(N)oc4c3)c/c(=N\c3ccccc3NC(=O)CCN)c2c1 | binding |  |  | 1 µM | remaining binding | 93% |
| CCCCC(=O)Nc1ccc(-c2ccc3ncn(CCC)c(=O)c3c2)cn1 | binding |  | competition with immobilised ligand | 0.5 µM | remaining binding | 100% |
| N#Cc1ccc(NC(=O)Nc2ccccc2)cc1 | cell-free assay |  | competition with immobilised ligand | 25 µM | remaining binding | 46% |
| CN1CCN(C(=O)c2ccc(NC(=O)Nc3ccc(N(C)c4ccnc(Nc5ccc(CS(C)(=O)=O)cc5)n4)cc3)cc2)CC1 | binding |  | competition with immobilised ligand | 1 µM | remaining binding | 4.2% |
| CO[C@@H]1[C@H](N(C)C(=O)c2ccccc2)C[C@H]2O[C@]1(C)n1c3ccccc3c3c4c(c5c6ccccc6n2c5c31)C(=O)NC4 | enzyme activity | inhibitor |  | 1 µM | inhibition | 30% |
| CC(C)S(=O)(=O)c1ccc2nccc(Nc3ccc4sc(C5CCCC5)nc4c3)c2c1 | enzyme activity | inhibitor |  | 1 µM | activity vs control | 101% |
| Cc1ccc(NC(=O)c2ccnc(C(F)(F)F)c2)cc1-c1cc(OCCO)nc(N2CCOCC2)c1 | binding |  | competition with immobilised ligand | 1 µM | remaining binding | 79% |
| C1=C/COCc2cc(ccc2OCCN2CCCC2)Nc2nccc(n2)-c2cccc(c2)COC/1 | binding |  |  | 0.1 µM | remaining binding | 59% |
| C=CC(=O)N1CCC([C@@H]2CCNc3c(C(N)=O)c(-c4ccc(Oc5ccccc5)cc4)nn32)CC1 | enzyme activity | inhibitor |  | 1 µM | inhibition | 22% |
